Published values gathered from unrelated publications.
Each line is one published result; the experiments were not run side by side.
Target: Discoidin domain-containing receptor 2 (DDR2, Homo sapiens, UniProt Q16832)

Structure (SMILES) | effect on | action | method | tested at | endpoint | result
O=C1NC(=O)c2cc(Nc3ccc(F)cc3)c(Nc3ccc(F)cc3)cc21 | cell-free assay | – | – | 0.5 µM | remaining signal | 99.6%
Cc1ccc(C(=O)Nc2ccc(CN3CCN(C)CC3)c(C(F)(F)F)c2)cc1C#Cc1cnc2cccnn12 | cell-free assay | – | – | 23.5 nM | remaining signal | 0.3%
CC(C)(C)c1nc2c(s1)c1nc(N)ncc1c1ccc(NS(=O)(=O)c3c(F)cccc3F)c(F)c12 | enzyme activity | inhibitor | radiometric | 1 µM | remaining activity | 69%
CNC(=O)c1cc2c(Oc3ccc(NC(=O)C4(C(=O)Nc5ccc(F)cc5)CC4)cc3)ccnc2cc1OC | enzyme activity | inhibitor | radiometric | 1 µM | inhibition | 104%
Cc1cc(NC(=O)c2cccc3cc(-c4cccc5[nH]nc(N)c45)ccc23)ccc1F | enzyme activity | inhibitor | – | 0.1 µM | activity vs control | 60%
O=C(Nc1cnn(-c2csc(C(=O)NC3COC3)c2)c1)Nc1c(F)cccc1Cl | enzyme activity | inhibitor | – | 5 µM | remaining activity | 96.6%
Cc1cc(NC(=O)c2cccc(S(F)(F)(F)(F)F)c2)cc(-n2ccn3nc(-c4cccnc4)cc23)c1 | cell-free assay | – | competition with immobilised ligand | 1 µM | remaining binding | 18.2%
CC/C(=N\NC(=O)NCc1cccc(O)c1)c1ccc(O)c(C)c1O | enzyme activity | inhibitor | – | 0.1 µM | inhibition | 0.1%
CCN(CC)CCNC(=O)c1c(C)[nH]c(/C=C2\C(=O)Nc3ccc(F)cc32)c1C | enzyme activity | inhibitor | – | 1 µM | remaining activity | 103%
COc1cc2c(N3CCN(C(=O)Nc4ccc(OC(C)C)cc4)CC3)ncnc2cc1OCCCN1CCCCC1 | cell-free assay | – | – | 0.5 µM | remaining signal | 102%
Cc1cnc(NC2CCOCC2)nc1-n1cnc(C(=O)NC(CN)c2cc(F)cc(Cl)c2)c1 (stereo not drawn) | enzyme activity | inhibitor | radiometric | 1 µM | remaining activity | 102%
Nc1ncnc2occ(-c3ccc(NC(=O)Nc4cc(C(F)(F)F)ccc4F)cc3)c12 | cell-free assay | – | – | 20 µM | remaining signal | 1.4%
O=C(Nc1ccc(Oc2ccc(F)cc2)cc1)N1CCc2ncccc2[C@H]1c1ccc(F)cc1 | cell-free assay | – | competition with immobilised ligand | 1 µM | remaining binding | 100%
C=CC(=O)Nc1cc(Nc2nccc(Nc3cc(Cl)c(F)cc3C(C)(C)O)n2)c(OC)cc1N1CC[C@@H](N(C)C)C1 | enzyme activity | inhibitor | – | 1 µM | inhibition | 1%
CO[C@H]1CC[C@H](CNc2ccc(S(=O)(=O)NC(=O)c3ccc(N4CCN(CC5=C(c6ccc(Cl)cc6)CC(C)(C)CC5)CC4)cc3Oc3cnc4[nH]ccc4c3)cc2[N+](=O)[O-])CC1 | cell-free assay | – | competition with immobilised ligand | 1 µM | remaining binding | 100%
COc1cc(Nc2cnc(C#N)c(O[C@H](C)CN(C)C)n2)ncc1-c1cnn(C)c1 | enzyme activity | inhibitor | radiometric | 1 µM | remaining activity | 95%
C[C@@H]1CN(c2cc(-c3n[nH]c4ccc(OC5(C)CC5)cc34)ncn2)C[C@H](C)O1 | cell-free assay | – | competition with immobilised ligand | 0.1 µM | remaining binding | 82%
CC(C)(O)[C@H]1CC[C@H](Nc2ccc3ncc(-c4cccc(C(F)(F)F)c4)n3n2)CC1 | enzyme activity | inhibitor | – | 1 µM | remaining activity | 49.5%
CS(=O)(=O)N1CCCC(NC(=O)[C@H](CCC2CCCCC2)NC(=O)c2ccc(CNC(=O)c3cnc4ccccn34)cc2)C1 (stereo partly drawn) | cell-free assay | – | competition with immobilised ligand | 0.1 µM | remaining binding | 0%
Cc1[nH]c(/C=C2\C(=O)Nc3ccc(F)cc32)c(C)c1C(=O)N[C@H]1CCN(C(=O)N(C)C)C1 | enzyme activity | inhibitor | – | 1 µM | remaining activity | 107%
CNC(=O)Nc1ccc2c(c1)CC[C@@]21OC(=O)N(CC(=O)N(Cc2ccc(F)cc2)[C@@H](C)C(F)(F)F)C1=O | cell-free assay | – | competition with immobilised ligand | 1 µM | remaining binding | 75%
CCN(CC)CCNC(=O)c1c(C)[nH]c(/C=C2\C(=O)Nc3ccc(F)cc32)c1C | enzyme activity | inhibitor | – | 0.3 µM | inhibition | -8%
O=C(NCc1ncc(C(F)(F)F)cc1Cl)c1ccc2c(c1)C1(CCS(=O)(=O)CC1)[C@H](C1CC1)N2S(=O)(=O)c1ccc(F)cc1 | cell-free assay | – | competition with immobilised ligand | 1 µM | remaining binding | 78%
CNC(=O)c1cc(Oc2ccc(NC(=O)Nc3ccc(Cl)c(C(F)(F)F)c3)cc2)ccn1 | enzyme activity | inhibitor | – | 10 µM | inhibition | 111%
